Measurements from publication PMC11060919 (International journal of antimicrobial agents, 2024).

Columns and labels:
rat = settings: translational rat model; increased nephrotoxic effect; cited from earlier work
male Sprague-Dawley rats [1] = test: Iohexol-measured GFR; assay type: in vivo, Sprague-Dawley rat; settings: Baseline (day 0, before vancomycin); dose-matched bolus group versus humanized infusion group as referent; marginal difference, mixed effects model
male Sprague-Dawley rats [2] = test: Urinary osteopontin; assay type: in vivo, Sprague-Dawley rat; settings: dose-matched bolus versus humanized infusion as referent
Procedure, shortened: (§1)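 Male Sprague-Dawley rats were housed in metabolic cages, with 24-h urine collected from baseline (day 0) through day 2. On day 1 the glycopeptide was given IV either as 30.8 mg in 6.0 mL saline by variable-rate infusion over 24 hours (n=11), or as 15.4 mg boluses over 2 minutes every 12 hours ×2 plus volume-matching saline infusion (n=8). Analysis: mixed-effects model, day 0 referent, Bonferroni-corrected group-by-day tests.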

male Sprague-Dawley rats [3] = test: Urinary clusterin, kidney injury biomarker, 24-hour urine; assay type: in vivo, Sprague-Dawley rat; settings: dose-matched bolus versus humanized infusion as referent
Procedure, shortened: as §1

male Sprague-Dawley rats [4] = test: Urinary KIM-1, kidney injury biomarker, 24-hour urine; assay type: in vivo, Sprague-Dawley rat; settings: dose-matched bolus versus humanized infusion as referent
Procedure, shortened: as §1

Row | SMILES | increase of urinary KIM-1 when added to vancomycin, compared to vancomycin (rat) [ng/24 hours] | GFR difference, mean (95% CI) (male Sprague-Dawley rats [1]) [mL/min/100 g body weight] | Urinary OPN difference, mean (95% CI) (male Sprague-Dawley rats [2]; Day 1) [ng] | Urinary OPN difference, mean (95% CI) (male Sprague-Dawley rats [2]; Day 2) [ng] | Urinary clusterin difference, mean (95% CI) (male Sprague-Dawley rats [3]; Day 1) [ng] | Urinary clusterin difference, mean (95% CI) (male Sprague-Dawley rats [3]; Day 2) [ng] | KIM-1 difference, mean (95% CI) (male Sprague-Dawley rats [4]; Day 1) [ng] | KIM-1 difference, mean (95% CI) (male Sprague-Dawley rats [4]; Day 2) [ng]
1 | Cc1onc(-c2c(F)cccc2Cl)c1C(=O)N[C@@H]1C(=O)N2[C@@H]1SC(C)(C)[C@@H]2C(=O)O [flucloxacillin] | 58 to 140 | – | – | – | – | – | – | –
2 | CN[C@H](CC(C)C)C(=O)N[C@H]1C(=O)N[C@@H](CC(N)=O)C(=O)N[C@H]2C(=O)N[C@H]3C(=O)N[C@H](C(=O)N[C@H](C(=O)O)c4cc(O)cc(O)c4-c4cc3ccc4O)[C@H](O)c3ccc(c(Cl)c3)Oc3cc2cc(c3O[C@@H]2O[C@H](CO)[C@@H](O)[C@H](O)[C@H]2O[C@H]2C[C@](C)(N)[C@H](O)[C@H](C)O2)Oc2ccc(cc2Cl)[C@H]1O [vancomycin] | – | 0.05 | -1.76 | 0.52 | 1932 | -3103 | 9.80 | -2.27
